Source: PubChem (several laboratories)
Compounds with a hit are over-represented: about 1.7% of the library has one in this group of screens.
IDE act: boosts human insulin-degrading enzyme activity in HEK cells; FAbeta-B cleavage, fluorescence polarization; 0% vehicle, 100% cell-free pure enzyme wells; 340,000 compounds, 0.073% hits; activation, % at 5.96 µM; P14735; AID 493087;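 active = activation above the mean of all tested compounds plus 3 SD, set per screening campaign, cut at about 17% in these data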
Rpn11 block: blocks the human proteasome subunit Rpn11; AID 588493; O00487; inhibition, % at 20 µM; human 26S proteasome, Ub4-pepOG fluorescence polarization; 20S core pre-blocked with epoxomicin; 360,000 compounds, 0.59% hits;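 active = inhibition at 20 µM, scaled to each plate's controls, above about 33%, limit read from the data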
IDE inh: inhibitors of human insulin-degrading enzyme in cells; P14735; 320,000 compounds, 0.41% hits; HEK cells, FAbetaB cleavage, fluorescence polarization; inhibition, % at 5.59 µM;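 active = percent inhibition above the average of all tested compounds plus 3 SD, set per screening campaign, cut at about 16% in these data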;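 also: IDE supplied by intact live HEK cells; FP after avidin binding of uncleaved biotin substrate so inhibition keeps polarization high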
CSN deneddyl inh: inhibitors of human CSN-mediated cullin deneddylation. Q92905. Purified CSN, SCF-Nedd8-OG deneddylation, fluorescence polarization. inhibition, % at 12.5 µM. 360,000 compounds, 0.38% hits. AID 651999;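 active = pattern-corrected inhibition above about 35%, with an unprinted fluorescence ratio check between 0.5 and 1.5, limit read from the data, passing the limit was not always enough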
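Detection – fluorescence polarization · System – HEK293T-derived human Csn5 enzyme · Controls – substrate-only high control, full reaction low control · Timing – 90 min, room temperature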
HNF4A DNA FP: change in binding of human HNF4 alpha to DNA; P41235; 360,000 compounds, 0.3% hits; activity change, % at 10 µM; HNF4a-FITC DNA binding, fluorescence polarization, 1 h; in the data active = activity change above about 30%, passing the limit was not always enough
Target sequence (P41235 whole entry, looked up): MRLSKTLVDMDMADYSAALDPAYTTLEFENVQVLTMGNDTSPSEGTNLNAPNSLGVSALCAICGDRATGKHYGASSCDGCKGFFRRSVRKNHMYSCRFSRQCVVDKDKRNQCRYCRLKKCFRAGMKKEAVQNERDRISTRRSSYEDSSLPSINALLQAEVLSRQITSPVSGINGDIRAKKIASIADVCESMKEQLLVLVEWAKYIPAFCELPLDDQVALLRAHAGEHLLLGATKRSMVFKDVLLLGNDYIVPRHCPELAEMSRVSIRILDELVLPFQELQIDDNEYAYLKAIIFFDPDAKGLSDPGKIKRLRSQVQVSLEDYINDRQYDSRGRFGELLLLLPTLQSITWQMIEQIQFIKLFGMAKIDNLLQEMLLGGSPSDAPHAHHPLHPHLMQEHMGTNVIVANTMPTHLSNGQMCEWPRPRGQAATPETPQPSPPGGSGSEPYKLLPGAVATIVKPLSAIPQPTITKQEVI
TPT1 inhibitor: inhibitors of Candida albicans tRNA 2'-phosphotransferase TPT1 | recombinant caTPT1, FP RNA substrate dephosphorylation | inhibition, % at 5 µM | 300,000 compounds, 0.81% hits | AID 1962;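 active = inhibition above the mean of all tested compounds plus 3 SD, set per screening campaign, cut at about 24% in these data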
TPT1 inh confirm: confirmation of Candida albicans TPT1 inhibitors; shares compounds with TPT1 inhibitor; recombinant caTPT1, fluorescence polarization, RNase T1 coupled; inhibition, % at 5 µM; 2,400 compounds, 74% hits;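 active = inhibition above the primary screen limit, the mean inhibition of all tested compounds plus 3 SD, cut at about 25% in these data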
RNase T1 counter: RNase T1 inhibition in TPT1 counter-screen | shares compounds with TPT1 inhibitor | RNase T1 cleavage, fluorescence polarization, 1536-well | inhibition, % at 5 µM | 2,400 compounds, 83% hits | AID 2153;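 active = inhibition above the solvent-only control well mean plus 3 SD, limit set per screening run, cut at about 23% in these data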;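 also: inhibitors block cleavage so intact labeled substrate keeps polarization high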
Target sequence (P00651 whole entry, looked up): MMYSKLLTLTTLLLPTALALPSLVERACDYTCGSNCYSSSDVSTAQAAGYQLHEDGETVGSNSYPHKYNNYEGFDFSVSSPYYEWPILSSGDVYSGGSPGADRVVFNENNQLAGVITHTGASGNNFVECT
Numbers stand for hits; . = inactive; / = no result shown; ! = not confirmed by another sample.

SMILES	IDE act	Rpn11 block	IDE inh	CSN deneddyl inh	HNF4A DNA FP	TPT1 inhibitor	TPT1 inh confirm	RNase T1 counter
O=[N+]([O-])c1cccc(/C=C/C=N/Nc2nc(N3CCCCC3)nc(N3CCCCC3)n2)c1	.	.	.	.	.	.	/	/
CCOc1ccc(Br)cc1CN(CC)CC	.	.	.	.	.	.	/	/
O=C(NCc1ccccn1)c1ccc(NS(=O)(=O)c2cccc(Cl)c2)cc1	.	.	/	.	.	/	/	/
O=[N+]([O-])c1cccc(N(CC2CO2)S(=O)(=O)c2ccccc2)c1 (stereo not given)	.	.	.	.	.	.	/	/
Cc1nc(-c2coc3cc(C)c(N=O)c(O)c3/c2=N\N)cs1	.	.	.	.	.	80.3	.	.
CCC(C)Sc1ccc(-c2nc3cnccn3c2NC2CCCCC2)cc1 (stereo not given)	.	.	.	.	.	.	/	/
CC(C)N1CCC2(CC1)C(C#N)=C(N)NC(S)=C2C#N	/	/	.	/	/	67.8	37.7	47.0
Cc1ccc(N/C=C2/Sc3ccccc3NC2=O)cc1	.	/	.	.	.	28.2	47.2	53.3
COCCN(CCOC)Cc1c(O)ccc2c1O/C(=C\c1ccc(C)o1)C2=O	.	.	.	.	.	27.0	34.1	45.6
CN1C/C(=C\c2ccc(N3CCOCC3)cc2)C(=O)/C(=C/c2ccc(N3CCOCC3)cc2)C1	.	/	.	.	.	62.8	89.3	94.4
Cc1ccnc2c1ccc1cccnc12	.	.	/	.	.	/	/	/
CN1CCc2c(sc3nc(SCC(N)=O)n(-c4ccccc4)c(=O)c23)C1	.	.	.	.	.	44.8	103.8	109.4
CNc1ccc(Br)cc(C(=O)/C=C/c2cc(OC)ccc2OC)c1=O	.	.	.	.	.	65.7	63.4	76.5
COc1cccc(OC)c1C(=O)Nc1ccc2c(c1)Cc1ccccc1-2	.	.	.	.	.	.	/	/
COC(=O)C1CSC(C(=O)OC)N1C(=O)CN1CCN(c2ccc(OC)cc2)CC1 (stereo not given)	.	.	.	.	.	.	/	/
O=C(CSc1ccccn1)Nc1ccc2c(c1)C(=O)c1ccccc1C2=O	.	.	.	.	.	.	/	/
CN(C)/C=C/C(=O)c1ccc(N2CCN(c3ncc(C(F)(F)F)cc3Cl)CC2)cc1	.	.	.	.	.	80.2	.	.
O=[N+]([O-])c1ccccc1S(=O)(=O)Nc1ccc2c(c1)OCCO2	.	.	/	.	.	/	/	/
CC(C)Oc1ccc(C2C(C#N)=C(N)Oc3c2oc(CO)cc3=O)cc1 (stereo not given)	.	.	.	.	.	36.4	.	.
O=C1c2cccc3cccc(c23)C(=O)N1c1nccs1	.	.	.	.	.	.	/	/
CCOc1ccccc1N1CCN(c2nc3ccccc3nc2C(C#N)C(=O)OC)CC1 (stereo not given)	.	.	.	.	.	.	/	/
CC12CCC(C(N)C1=O)C2(C)C (stereo not given)	.	.	/	.	.	/	/	/
COc1cccc(N=C2NC(=O)/C(=C/c3cc([N+](=O)[O-])ccc3O)S2)c1	.	/	.	.	76	51	64	70
Cc1ccc2nc(NC(=O)CSCC(=O)OCC(=O)c3ccccc3)sc2c1	.	.	.	.	.	30.1	.	.
COc1ccc(NC(=O)c2sc(=O)n(Cc3ccc(F)c(Cl)c3)c2C)cc1OC	/	.	/	.	.	/	/	/
SMILES	IDE act	Rpn11 block	IDE inh	CSN deneddyl inh	HNF4A DNA FP	TPT1 inhibitor	TPT1 inh confirm	RNase T1 counter
O=S(=O)(/N=C(/Nc1cccnc1)c1ccccc1)c1ccc(F)cc1F	.	.	.	.	.	/	/	/
C=CCN1C(=O)[C@@H]2Cc3c([nH]c4ccccc34)C(c3cc(OC)c(OC)c(OC)c3)N2C1=S (stereo not given in full)	.	/	.	.	.	56.8	47.4	56.9
O=C(O)CSc1nc2sc3c(c2c(=O)n1Cc1ccccc1)CCCCC3	.	.	.	.	.	.	/	/
COc1cccc(/C=C2/CN(C)CC3=C2OC(N)=C(C#N)C3c2cccc(OC)c2)c1 (stereo not given)	.	.	.	.	.	40.1	25.1	33.5
CCCc1cc(=O)[nH]c(SCC(=O)Nc2ccc([N+](=O)[O-])cc2C#N)n1	.	.	.	.	.	.	/	/
O=C1C2C3C=CC(C3)C2C(=O)N1CCN1CCN(Cc2ccc([N+](=O)[O-])cc2)CC1 (stereo not given)	.	.	.	.	.	.	/	/
CC1(c2ccccc2)NC(=O)N(CC(=O)NCc2cccc(Cl)c2)C1=O (stereo not given)	.	.	.	.	.	.	/	/
C=CCCN(Cc1ccccc1)S(=O)(=O)c1cc(Br)ccc1Br	.	.	.	.	.	/	/	/
O=C1Nc2ccccc2Oc2cc([N+](=O)[O-])cc(Oc3ccccc3)c21	.	/	.	36.0	.	27.4	46.0	58.6
O=C(NC12CC3CC(CC(C3)C1)C2)c1cc(F)c(F)c(F)c1F	.	.	.	.	.	44	.	.
COc1ccc(Br)cc1S(=O)(=O)N(CC(=O)N1CCOCC1)c1ccccc1	.	.	.	.	.	43.4	.	.
O=C(CCc1ccccc1)NC(c1cccs1)c1cc(Cl)c2cccnc2c1O (stereo not given)	.	.	/	.	.	/	/	/
N#C/C(=C(/O)c1ccc([N+](=O)[O-])o1)c1nc2ccccc2[nH]1	.	.	.	.	.	.	/	/
CC1C/C(=C/c2ccccn2)C(=O)/C(=C/c2ccccn2)C1 (stereo not given)	.	.	.	.	.	.	/	/
C=C(C)CNC(=S)Nc1cccc2cnccc12	.	.	.	.	.	.	/	/
CNC(=S)N/N=C/c1c2ccccc2c(Cl)c2ccccc12	.	.	.	.	.	24.9	.	24.0
CC(=O)/C(=N/Nc1ccccc1Cl)Sc1nnc(C(O)c2ccccc2)n1-c1ccccc1 (stereo not given)	.	.	.	.	.	47.9	.	.
COc1ccc(/C=C2\Oc3cc(OCC(=O)N4CCC[C@H]4C(=O)O)ccc3C2=O)c(OC)c1OC	.	.	.	.	.	.	/	/
CC(C)N1CCc2c(sc(N)c2C#N)C1	.	.	.	.	.	29.8	41.6	48.3
COc1ccc(CNC(=O)Nc2ccc3c(c2)N(C)C(=O)CS3)cc1	.	.	.	.	.	.	/	/
COc1ccc(-n2c(NC(=O)c3ccco3)c(C#N)c3nc4ccccc4nc32)cc1	.	.	.	38	.	36	45	55
CC1C/C(=C/c2cccs2)C(=O)/C(=C/c2cccs2)C1 (stereo not given)	.	.	.	.	.	26	.	.
O=Cc1ccc(OCc2ccccn2)cc1	.	.	.	.	.	50.6	.	.
c1coc(CNc2c3c(nc4ccccc24)CCC3)c1	.	.	.	.	.	26	24	35
